Test results published in ChEMBL document CHEMBL4689842, “EUbOPEN Chemogenomics Library wave 1” (2021).

Key:
Type in all cases: toxicity, cell-based
U2OS = test: Incucyte cell viability with U2OS; details: human, 10 µM, compound concentration 10 uM; also: filed as whole numbers so only -1 and 0 and 1 occur
Fibroblast [1] = test: Incucyte cell viability with human fibroblast; details: 10 µM, compound concentration 10 uM; also: filed as whole numbers so only -1 and 0 and 1 occur
HEK-293T = test: Incucyte cell viability with HEK293T; details: human, 10 µM, compound concentration 10 uM; also: filed as whole numbers so only -1 and 0 and 1 occur
Fibroblast [2] = test: Multiplex assay against human fibroblast
How it was run: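 Phenotypes for tubulin, mitochondrial mass and membrane permeability are expressed as per cents of healthy-nucleus cells. Cells were stained live at seeding with Hoechst33342, BioTracker Green Microtubule Cytoskeleton Dye, MitoTracker Red and Annexin V Alexa Fluor 680, then imaged after compound addition on a CQ1 microscope at 37°C and 5% CO2. Machine-learning gating in CellPathfinder separated Hoechst high-intensity objects from normal cells, divided normal cells by nuclear state (healthy, pyknosed, fragmented) and divided pyknosed cells into mitotic or apoptotic.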

[3] = 0 h, replicate number 1, timepoint 0 hours
[4] = 6 h, replicate number 1, timepoint 6 hours
[5] = 6 h, replicate number 2, timepoint 6 hours
[6] = 12 h, replicate number 1, timepoint 12 hours
[7] = 18 h, replicate number 1, timepoint 18 hours
[8] = 24 h, replicate number 1, timepoint 24 hours
[9] = 12 h, 1 µM, compound concentration 1 uM, replicate 1
[10] = 12 h, 1 µM, compound concentration 1 uM, replicate 2
[11] = 12 h, 10 µM, compound concentration 10 uM, replicate 1
[12] = 12 h, 10 µM, compound concentration 10 uM, replicate 2
[13] = 24 h, 1 µM, compound concentration 1 uM, replicate 1
[14] = 24 h, 1 µM, compound concentration 1 uM, replicate 2
[15] = 24 h, 10 µM, compound concentration 10 uM, replicate 1
[16] = 24 h, 10 µM, compound concentration 10 uM, replicate 2

CNC(=O)c1cc(Oc2ccc(NC(=O)Nc3cc(C(C)(C)C)nn3-c3ccc4ncccc4c3)c(F)c2)ccn1 [REBASTINIB]
Growth Rate (U2OS; [3]): 1
Growth Rate (U2OS; [4]): 0
Growth Rate (U2OS; [5]): 1
Growth Rate (U2OS; [6]): 0
Growth Rate (U2OS; [7]): 0
Growth Rate (U2OS; [8]): 0
Growth Rate (Fibroblast [1]; [3]): 0
Growth Rate (Fibroblast [1]; [5]): 1
Growth Rate (Fibroblast [1]; [6]): 0
Growth Rate (Fibroblast [1]; [7]): 0
Growth Rate (Fibroblast [1]; [8]): 0
Growth Rate (HEK-293T; 0 h, replicate number 2, timepoint 0 hours): 0
Growth Rate (HEK-293T; [4]): 0
Growth Rate (HEK-293T; [6]): 0
Growth Rate (HEK-293T; [7]): 0
Growth Rate (HEK-293T; [8]): 0
Population Apoptotic (%) (Fibroblast [2]; [9]): 90%
Population Fragmented Nuclei (%) (Fibroblast [2]; [9]): 24%
Population Healthy Nuclei (%) (Fibroblast [2]; [9]): 66%
Population Hoechst High Intensity Objects (%) (Fibroblast [2]; [9]): 10%
Population Membrane Permeable-Phenotype (%) (Fibroblast [2]; [9]): 4%
Population Mitochondria Different-Phenotype (%) (Fibroblast [2]; [9]): 2%
Population Mitotic Cells (%) (Fibroblast [2]; [9]): 10%
Population Normal (%) (Fibroblast [2]; [9]): 89%
Population Pyknosed Nuclei (%) (Fibroblast [2]; [9]): 9%
Population Tubulin-Different-Phenotype (%) (Fibroblast [2]; [9]): 4%
Total Cell Count (Fibroblast [2]; [9]): 237
Population Apoptotic (%) (Fibroblast [2]; [10]): 40%
Population Fragmented Nuclei (%) (Fibroblast [2]; [10]): 56%
Population Healthy Nuclei (%) (Fibroblast [2]; [10]): 32%
Population Hoechst High Intensity Objects (%) (Fibroblast [2]; [10]): 38%
Population Membrane Permeable-Phenotype (%) (Fibroblast [2]; [10]): 26%
Population Mitochondria Different-Phenotype (%) (Fibroblast [2]; [10]): 6%
Population Mitotic Cells (%) (Fibroblast [2]; [10]): 60%
Population Normal (%) (Fibroblast [2]; [10]): 61%
Population Pyknosed Nuclei (%) (Fibroblast [2]; [10]): 10%
Population Tubulin-Different-Phenotype (%) (Fibroblast [2]; [10]): 26%
Total Cell Count (Fibroblast [2]; [10]): 75
Population Apoptotic (%) (Fibroblast [2]; [11]): 59%
Population Fragmented Nuclei (%) (Fibroblast [2]; [11]): 20%
Population Healthy Nuclei (%) (Fibroblast [2]; [11]): 59%
Population Hoechst High Intensity Objects (%) (Fibroblast [2]; [11]): 8%
Population Membrane Permeable-Phenotype (%) (Fibroblast [2]; [11]): 10%
Population Mitochondria Different-Phenotype (%) (Fibroblast [2]; [11]): 16%
Population Mitotic Cells (%) (Fibroblast [2]; [11]): 40%
Population Normal (%) (Fibroblast [2]; [11]): 91%
Population Pyknosed Nuclei (%) (Fibroblast [2]; [11]): 19%
Population Tubulin-Different-Phenotype (%) (Fibroblast [2]; [11]): 44%
Total Cell Count (Fibroblast [2]; [11]): 238
Population Apoptotic (%) (Fibroblast [2]; [12]): 85%
Population Fragmented Nuclei (%) (Fibroblast [2]; [12]): 54%
Population Healthy Nuclei (%) (Fibroblast [2]; [12]): 24%
Population Hoechst High Intensity Objects (%) (Fibroblast [2]; [12]): 45%
Population Membrane Permeable-Phenotype (%) (Fibroblast [2]; [12]): 0%
Population Mitochondria Different-Phenotype (%) (Fibroblast [2]; [12]): 37%
Population Mitotic Cells (%) (Fibroblast [2]; [12]): 14%
Population Normal (%) (Fibroblast [2]; [12]): 55%
Population Pyknosed Nuclei (%) (Fibroblast [2]; [12]): 21%
Population Tubulin-Different-Phenotype (%) (Fibroblast [2]; [12]): 50%
Total Cell Count (Fibroblast [2]; [12]): 60
Population Apoptotic (%) (Fibroblast [2]; [13]): 83%
Population Fragmented Nuclei (%) (Fibroblast [2]; [13]): 24%
Population Healthy Nuclei (%) (Fibroblast [2]; [13]): 64%
Population Hoechst High Intensity Objects (%) (Fibroblast [2]; [13]): 12%
Population Membrane Permeable-Phenotype (%) (Fibroblast [2]; [13]): 2%
Population Mitochondria Different-Phenotype (%) (Fibroblast [2]; [13]): 2%
Population Mitotic Cells (%) (Fibroblast [2]; [13]): 16%
Population Normal (%) (Fibroblast [2]; [13]): 87%
Population Pyknosed Nuclei (%) (Fibroblast [2]; [13]): 11%
Population Tubulin-Different-Phenotype (%) (Fibroblast [2]; [13]): 3%
Total Cell Count (Fibroblast [2]; [13]): 239
Population Apoptotic (%) (Fibroblast [2]; [14]): 33%
Population Fragmented Nuclei (%) (Fibroblast [2]; [14]): 56%
Population Healthy Nuclei (%) (Fibroblast [2]; [14]): 37%
Population Hoechst High Intensity Objects (%) (Fibroblast [2]; [14]): 30%
Population Membrane Permeable-Phenotype (%) (Fibroblast [2]; [14]): 5%
Population Mitochondria Different-Phenotype (%) (Fibroblast [2]; [14]): 10%
Population Mitotic Cells (%) (Fibroblast [2]; [14]): 66%
Population Normal (%) (Fibroblast [2]; [14]): 69%
Population Pyknosed Nuclei (%) (Fibroblast [2]; [14]): 5%
Population Tubulin-Different-Phenotype (%) (Fibroblast [2]; [14]): 31%
Total Cell Count (Fibroblast [2]; [14]): 73
Population Apoptotic (%) (Fibroblast [2]; [15]): 52%
Population Fragmented Nuclei (%) (Fibroblast [2]; [15]): 24%
Population Healthy Nuclei (%) (Fibroblast [2]; [15]): 57%
Population Hoechst High Intensity Objects (%) (Fibroblast [2]; [15]): 14%
Population Membrane Permeable-Phenotype (%) (Fibroblast [2]; [15]): 4%
Population Mitochondria Different-Phenotype (%) (Fibroblast [2]; [15]): 28%
Population Mitotic Cells (%) (Fibroblast [2]; [15]): 47%
Population Normal (%) (Fibroblast [2]; [15]): 85%
Population Pyknosed Nuclei (%) (Fibroblast [2]; [15]): 17%
Population Tubulin-Different-Phenotype (%) (Fibroblast [2]; [15]): 54%
Total Cell Count (Fibroblast [2]; [15]): 229
Population Apoptotic (%) (Fibroblast [2]; [16]): 70%
Population Fragmented Nuclei (%) (Fibroblast [2]; [16]): 52%
Population Healthy Nuclei (%) (Fibroblast [2]; [16]): 22%
Population Hoechst High Intensity Objects (%) (Fibroblast [2]; [16]): 33%
Population Membrane Permeable-Phenotype (%) (Fibroblast [2]; [16]): 33%
Population Mitochondria Different-Phenotype (%) (Fibroblast [2]; [16]): 44%
Population Mitotic Cells (%) (Fibroblast [2]; [16]): 30%
Population Normal (%) (Fibroblast [2]; [16]): 66%
Population Pyknosed Nuclei (%) (Fibroblast [2]; [16]): 25%
Population Tubulin-Different-Phenotype (%) (Fibroblast [2]; [16]): 44%
Total Cell Count (Fibroblast [2]; [16]): 60
